Reference: ChEMBL document CHEMBL4689842, “EUbOPEN Chemogenomics Library wave 1” (2021)

System: U2OS
Assay: Multiplex assay against U2OS
Assay type: toxicity, cell-based
Conditions: human
Procedure, shortened: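 Compound was added to live cells that had been stained at seeding with Hoechst33342, BioTracker Green Microtubule Cytoskeleton Dye, MitoTracker Red and Annexin V Alexa Fluor 680, and imaging followed on a CQ1 microscope at 37°C and 5% CO2. CellPathfinder machine-learning gating divided cells into Hoechst high-intensity objects or normal cells, normal cells into healthy, pyknosed or fragmented nuclei, and pyknosed cells into mitotic or apoptotic. Tubulin, mitochondrial-mass and membrane-permeability phenotypes are per cents of healthy-nucleus cells.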

[1] = 12 h, 1 µM, compound concentration 1 uM, replicate 1
[2] = 12 h, 1 µM, compound concentration 1 uM, replicate 2
[3] = 12 h, 10 µM, compound concentration 10 uM, replicate 1
[4] = 12 h, 10 µM, compound concentration 10 uM, replicate 2
[5] = 24 h, 1 µM, compound concentration 1 uM, replicate 1
[6] = 24 h, 1 µM, compound concentration 1 uM, replicate 2
[7] = 24 h, 10 µM, compound concentration 10 uM, replicate 1
[8] = 24 h, 10 µM, compound concentration 10 uM, replicate 2
[9] = 48 h, 1 µM, compound concentration 1 uM, replicate 1
[10] = 48 h, 1 µM, compound concentration 1 uM, replicate 2
[11] = 48 h, 10 µM, compound concentration 10 uM, replicate 1
[12] = 48 h, 10 µM, compound concentration 10 uM, replicate 2

## COc1cc(N2CCN(C)CC2)ccc1Nc1ncc2c(n1)N(C)c1ccccc1C(=O)N2C
[1]
  Population Apoptotic (%): 33%
  Population Fragmented Nuclei (%): 12%
  Population Healthy Nuclei (%): 72%
  Population Hoechst High Intensity Objects (%): 6%
  Population Membrane Permeable-Phenotype (%): 6%
  Population Mitochondria Different-Phenotype (%): 25%
  Population Mitotic Cells (%): 66%
  Population Normal (%): 93%
  Population Pyknosed Nuclei (%): 14%
  Population Tubulin-Different-Phenotype (%): 17%
  Total Cell Count: 199
[2]
  Population Apoptotic (%): 40%
  Population Fragmented Nuclei (%): 5%
  Population Healthy Nuclei (%): 82%
  Population Hoechst High Intensity Objects (%): 4%
  Population Membrane Permeable-Phenotype (%): 9%
  Population Mitochondria Different-Phenotype (%): 21%
  Population Mitotic Cells (%): 60%
  Population Normal (%): 95%
  Population Pyknosed Nuclei (%): 12%
  Population Tubulin-Different-Phenotype (%): 15%
  Total Cell Count: 104
[3]
  Population Apoptotic (%): 60%
  Population Fragmented Nuclei (%): 11%
  Population Healthy Nuclei (%): 66%
  Population Hoechst High Intensity Objects (%): 7%
  Population Membrane Permeable-Phenotype (%): 22%
  Population Mitochondria Different-Phenotype (%): 96%
  Population Mitotic Cells (%): 39%
  Population Normal (%): 92%
  Population Pyknosed Nuclei (%): 21%
  Population Tubulin-Different-Phenotype (%): 99%
  Total Cell Count: 177
[4]
  Population Apoptotic (%): 66%
  Population Fragmented Nuclei (%): 15%
  Population Healthy Nuclei (%): 61%
  Population Hoechst High Intensity Objects (%): 5%
  Population Membrane Permeable-Phenotype (%): 21%
  Population Mitotic Cells (%): 33%
  Population Normal (%): 94%
  Population Pyknosed Nuclei (%): 23%
  Population Tubulin-Different-Phenotype (%): 100%
  Total Cell Count: 42
[5]
  Population Apoptotic (%): 29%
  Population Fragmented Nuclei (%): 11%
  Population Hoechst High Intensity Objects (%): 5%
  Population Membrane Permeable-Phenotype (%): 3%
  Population Mitochondria Different-Phenotype (%): 8%
  Population Mitotic Cells (%): 70%
  Population Normal (%): 94%
  Population Pyknosed Nuclei (%): 12%
  Population Tubulin-Different-Phenotype (%): 8%
  Total Cell Count: 187
[6]
  Population Apoptotic (%): 50%
  Population Fragmented Nuclei (%): 9%
  Population Healthy Nuclei (%): 75%
  Population Hoechst High Intensity Objects (%): 6%
  Population Membrane Permeable-Phenotype (%): 6%
  Population Mitochondria Different-Phenotype (%): 12%
  Population Mitotic Cells (%): 50%
  Population Normal (%): 93%
  Population Pyknosed Nuclei (%): 14%
  Population Tubulin-Different-Phenotype (%): 6%
  Total Cell Count: 101
[7]
  Population Apoptotic (%): 69%
  Population Fragmented Nuclei (%): 18%
  Population Healthy Nuclei (%): 50%
  Population Hoechst High Intensity Objects (%): 7%
  Population Membrane Permeable-Phenotype (%): 19%
  Population Mitochondria Different-Phenotype (%): 94%
  Population Mitotic Cells (%): 30%
  Population Normal (%): 92%
  Population Pyknosed Nuclei (%): 30%
  Population Tubulin-Different-Phenotype (%): 97%
  Total Cell Count: 204
[8]
  Population Apoptotic (%): 76%
  Population Fragmented Nuclei (%): 11%
  Population Healthy Nuclei (%): 63%
  Population Hoechst High Intensity Objects (%): 8%
  Population Membrane Permeable-Phenotype (%): 30%
  Population Mitochondria Different-Phenotype (%): 93%
  Population Mitotic Cells (%): 23%
  Population Normal (%): 91%
  Population Pyknosed Nuclei (%): 25%
  Population Tubulin-Different-Phenotype (%): 66%
  Total Cell Count: 44
[9]
  Population Apoptotic (%): 42%
  Population Fragmented Nuclei (%): 7%
  Population Healthy Nuclei (%): 77%
  Population Membrane Permeable-Phenotype (%): 4%
  Population Mitochondria Different-Phenotype (%): 5%
  Population Mitotic Cells (%): 57%
  Population Pyknosed Nuclei (%): 14%
  Population Tubulin-Different-Phenotype (%): 8%
  Total Cell Count: 182
[10]
  Population Apoptotic (%): 60%
  Population Fragmented Nuclei (%): 5%
  Population Healthy Nuclei (%): 76%
  Population Hoechst High Intensity Objects (%): 3%
  Population Membrane Permeable-Phenotype (%): 9%
  Population Mitochondria Different-Phenotype (%): 16%
  Population Mitotic Cells (%): 40%
  Population Normal (%): 96%
  Population Pyknosed Nuclei (%): 18%
  Population Tubulin-Different-Phenotype (%): 11%
  Total Cell Count: 88
[11]
  Population Apoptotic (%): 84%
  Population Fragmented Nuclei (%): 21%
  Population Healthy Nuclei (%): 42%
  Population Hoechst High Intensity Objects (%): 7%
  Population Membrane Permeable-Phenotype (%): 18%
  Population Mitotic Cells (%): 15%
  Population Normal (%): 92%
  Population Pyknosed Nuclei (%): 35%
  Population Tubulin-Different-Phenotype (%): 82%
  Total Cell Count: 297
[12]
  Population Apoptotic (%): 63%
  Population Fragmented Nuclei (%): 11%
  Population Healthy Nuclei (%): 46%
  Population Hoechst High Intensity Objects (%): 19%
  Population Membrane Permeable-Phenotype (%): 33%
  Population Mitochondria Different-Phenotype (%): 90%
  Population Mitotic Cells (%): 36%
  Population Normal (%): 80%
  Population Pyknosed Nuclei (%): 42%
  Population Tubulin-Different-Phenotype (%): 61%
  Total Cell Count: 57
